Starred links: 1 amine or outer side, 2 acyl side, 3 side chain; linkers in the order of their positions; H or OH if unused. Positions of bridges follow the written chain, without caps; N, C: chain ends. Non-standard residues stand in square brackets, D forms with d. Residues, ends and D or L forms follow the SMILES beside them. X1 = O=C([C@@H](CCCCC=[*:3])N[*:1])[*:2]; X2 = O=C([C@H](CCCCCC=[*:3])N[*:1])[*:2]; Gla = N[C@@H](CC(C(=O)O)C(=O)O)C(=O)O; Aib = CC(C)(N)C(=O)O
Legend:
[1] = Toxicity in human RBC assessed as hemolysis; format: cell-based, Erythrocyte; conditions: red blood cells (RBC)
Summary of the method: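 Red blood cell lysis assay; cytotoxicity reported as IC50 in µM.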

RAW264.7 [2] = experiment: Induction of [3H]cholesterol efflux in mouse RAW264.7 cells at 30 uM after 24 hrs by scintillation counting; format: functional, cell-based
RAW264.7 [3] = experiment: Cytotoxicity against mouse RAW264.7 cells after 24 hrs by MTT assay; format: cell-based; conditions: RAW264.7, 24 h
Summary of the method: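 RAW macrophage cytotoxicity examined at peptide concentrations up to 160 µM.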

RAW264.7 [4] = experiment: Induction of [3H]cholesterol efflux in mouse RAW264.7 cells after 24 hrs by scintillation counting; format: functional, cell-based
Summary of the method: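 Cholesterol efflux from RAW macrophages; EC50 reported in µM as the mean of three experiments.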

[5] = Mus musculus, RAW264.7, read-out: EC50

Molecule	IC50 [1]	cholesterol efflux (RAW264.7 [2])	IC50 (RAW264.7 [3])	EC50 (RAW264.7 [4]; [5])	EC50 (RAW264.7 [4]; raw264.7)
CC(C)C[C@H](NC(=O)[C@H](CCCCN)NC(=O)[C@H](CCC(N)=O)NC(=O)[C@H](CCCCN)NC(=O)[C@H]1CCC/C=C\CCC[C@@H](NC(=O)[C@H](CCC(=O)O)NC(=O)[C@H](CC(N)=O)NC(=O)[C@H](CC(C)C)NC(=O)[C@H](CCCCN)NC(=O)[C@H](CCC(=O)O)NC(=O)[C@H](CCCNC(=N)N)NC(=O)[C@H](Cc2ccccc2)NC(=O)[C@H](CCC(=O)O)NC(=O)[C@H](CC(=O)O)NC(=O)[C@H](CC(C)C)NC(=O)[C@@H](NC(=O)[C@@H]2CCCN2)C(C)C)C(=O)N[C@@H](CC(C)C)C(=O)N[C@@H](CCC(=O)O)C(=O)N[C@@H](C)C(=O)N1)C(=O)N[C@@H](CCCCN)C(=O)O	> 160 µM	2%	> 160 µM		
C=CCCC[C@@H](NC(=O)[C@H](CCC(=O)O)NC(=O)[C@H](CC(N)=O)NC(=O)[C@H](CC(C)C)NC(=O)[C@@H](CCCC=C)NC(=O)[C@H](CCC(=O)O)NC(=O)[C@H](CCCNC(=N)N)NC(=O)[C@H](Cc1ccccc1)NC(=O)[C@H](CCC(=O)O)NC(=O)[C@H](CC(=O)O)NC(=O)[C@H](CC(C)C)NC(=O)[C@@H](NC(=O)[C@@H]1CCCN1)C(C)C)C(=O)N[C@@H](CC(C)C)C(=O)N[C@@H](CCC(=O)O)C(=O)N[C@@H](C)C(=O)N[C@@H](CC(C)C)C(=O)N[C@@H](CCCCN)C(=O)N[C@@H](CCC(N)=O)C(=O)N[C@@H](CCCCN)C(=O)N[C@@H](CC(C)C)C(=O)N[C@@H](CCCCN)C(=O)O	> 160 µM		> 160 µM	46 µM	
CC(C)C[C@H](NC(=O)[C@H](C)NC(=O)[C@H](CCC(=O)O)NC(=O)[C@H](CC(C)C)NC(=O)[C@H]1CCC/C=C\CCC[C@@H](NC(=O)[C@H](CCC(=O)O)NC(=O)[C@H](CCCNC(=N)N)NC(=O)[C@H](Cc2ccccc2)NC(=O)[C@H](CCC(=O)O)NC(=O)[C@H](CC(=O)O)NC(=O)[C@H](CC(C)C)NC(=O)[C@@H](NC(=O)[C@@H]2CCCN2)C(C)C)C(=O)N[C@@H](CC(C)C)C(=O)N[C@@H](CC(N)=O)C(=O)N[C@@H](CCC(=O)O)C(=O)N1)C(=O)N[C@@H](CCCCN)C(=O)N[C@@H](CCC(N)=O)C(=O)N[C@@H](CCCCN)C(=O)N[C@@H](CC(C)C)C(=O)N[C@@H](CCCCN)C(=O)O	> 160 µM		> 160 µM	10 µM	
C=CCCCCC[C@H](NC(=O)[C@H](CCC(=O)O)NC(=O)[C@H](CC(=O)O)NC(=O)[C@H](CC(C)C)NC(=O)[C@@H](NC(=O)[C@@H]1CCCN1)C(C)C)C(=O)N[C@@H](CCCNC(=N)N)C(=O)N[C@@H](CCC(=O)O)C(=O)N[C@@H](CCCCN)C(=O)N[C@@H](CC(C)C)C(=O)N[C@@H](CC(N)=O)C(=O)N[C@H](CCC(=O)O)C(=O)N[C@@H](CCCCC=C)C(=O)N[C@H](CC(C)C)C(=O)N[C@H](CCC(=O)O)C(=O)N[C@H](C)C(=O)N[C@H](CC(C)C)C(=O)N[C@H](CCCCN)C(=O)N[C@H](CCC(N)=O)C(=O)N[C@H](CCCCN)C(=O)N[C@H](CC(C)C)C(=O)N[C@H](CCCCN)C(=O)O	> 160 µM		> 160 µM	1.3 µM	
CC(C)C[C@H](NC(=O)[C@H](C)NC(=O)[C@H](CCC(=O)O)NC(=O)[C@H](CC(C)C)NC(=O)[C@@H]1CCC/C=C\CCC[C@@H](NC(=O)[C@H](CCC(=O)O)NC(=O)[C@H](CCCNC(=N)N)NC(=O)[C@H](Cc2ccccc2)NC(=O)[C@H](CCC(=O)O)NC(=O)[C@H](CC(=O)O)NC(=O)[C@H](CC(C)C)NC(=O)[C@@H](NC(=O)[C@@H]2CCCN2)C(C)C)C(=O)N[C@@H](CC(C)C)C(=O)N[C@@H](CC(N)=O)C(=O)N[C@@H](CCC(=O)O)C(=O)N1)C(=O)N[C@@H](CCCCN)C(=O)N[C@@H](CCC(N)=O)C(=O)N[C@@H](CCCCN)C(=O)N[C@@H](CC(C)C)C(=O)N[C@@H](CCCCN)C(=O)O	> 160 µM		> 160 µM		Not Active
C=CCCC[C@@H](NC(=O)[C@H](C)NC(=O)[C@H](CCC(=O)O)NC(=O)[C@H](CC(C)C)NC(=O)[C@@H](CCCC=C)NC(=O)[C@H](CCC(=O)O)NC(=O)[C@H](CC(N)=O)NC(=O)[C@H](CC(C)C)NC(=O)[C@H](CCCCN)NC(=O)[C@H](CCC(=O)O)NC(=O)[C@H](CCCNC(=N)N)NC(=O)[C@H](Cc1ccccc1)NC(=O)[C@H](CCC(=O)O)NC(=O)[C@H](CC(=O)O)NC(=O)[C@H](CC(C)C)NC(=O)[C@@H](NC(=O)[C@@H]1CCCN1)C(C)C)C(=O)N[C@@H](CCCCN)C(=O)N[C@@H](CCC(N)=O)C(=O)N[C@@H](CCCCN)C(=O)N[C@@H](CC(C)C)C(=O)N[C@@H](CCCCN)C(=O)O	> 160 µM	3%	> 160 µM		
CC(C)C[C@H](NC(=O)[C@H](C)NC(=O)[C@H](CCC(=O)O)NC(=O)[C@H](CC(N)=O)NC(=O)[C@H](CC(C)C)NC(=O)[C@H](CCCCN)NC(=O)[C@H](CCC(=O)O)NC(=O)[C@H](CCCNC(=N)N)NC(=O)[C@H](Cc1ccccc1)NC(=O)[C@H](CCC(=O)O)NC(=O)[C@H](CC(=O)O)NC(=O)[C@H](CC(C)C)NC(=O)[C@@H](NC(=O)[C@@H]1CCCN1)C(C)C)C(=O)N[C@@H](CC(C(=O)O)C(=O)O)C(=O)N[C@@H](C)C(=O)N[C@@H](CC(C)C)C(=O)N[C@@H](CCCCN)C(=O)N[C@@H](CCC(N)=O)C(=O)N[C@@H](CCCCN)C(=O)N[C@@H](CC(C)C)C(=O)N[C@@H](CCCCN)C(=O)O (H-PVLDEFREKLNEAL[Gla]ALKQKLK-OH)	75 µM		> 160 µM	234 µM	
CC(C)C[C@H](NC(=O)[C@H](CCCCN)NC(=O)[C@H](CCC(N)=O)NC(=O)[C@H](CCCCN)NC(=O)[C@H](CC(C)C)NC(=O)C(C)(C)NC(=O)[C@H](CCC(=O)O)NC(=O)[C@H](CC(C)C)NC(=O)C(C)(C)NC(=O)[C@H](CCC(=O)O)NC(=O)[C@H](CC(N)=O)NC(=O)[C@H](CC(C)C)NC(=O)[C@H](CCCCN)NC(=O)[C@H](CCC(=O)O)NC(=O)[C@H](CCCNC(=N)N)NC(=O)[C@H](Cc1ccccc1)NC(=O)[C@H](CCC(=O)O)NC(=O)[C@H](CC(=O)O)NC(=O)[C@H](CC(C)C)NC(=O)[C@@H](NC(=O)[C@@H]1CCCN1)C(C)C)C(=O)N[C@@H](CCCCN)C(=O)O (H-PVLDEFREKLNE[Aib]LE[Aib]LKQKLK-OH)	> 160 µM		> 160 µM	23 µM	
CC(C)C[C@H](NC(=O)[C@H](C)NC(=O)[C@H](CC(C(=O)O)C(=O)O)NC(=O)[C@H](CC(C)C)NC(=O)C(C)(C)NC(=O)[C@H](CCC(=O)O)NC(=O)[C@H](CC(N)=O)NC(=O)[C@H](CC(C)C)NC(=O)[C@H](CCCCN)NC(=O)[C@H](CCC(=O)O)NC(=O)[C@H](CCCNC(=N)N)NC(=O)[C@H](Cc1ccccc1)NC(=O)[C@H](CCC(=O)O)NC(=O)[C@H](CC(=O)O)NC(=O)[C@H](CC(C)C)NC(=O)[C@@H](NC(=O)[C@@H]1CCCN1)C(C)C)C(=O)N[C@@H](CCCCN)C(=O)N[C@@H](CCC(N)=O)C(=O)N[C@@H](CCCCN)C(=O)N[C@@H](CC(C)C)C(=O)N[C@@H](CCCCN)C(=O)O (H-PVLDEFREKLNE[Aib]L[Gla]ALKQKLK-OH)	75 µM		> 160 µM	41 µM	
CC(C)C[C@H](NC(=O)[C@H](C)NC(=O)[C@H](CCC(=O)O)NC(=O)[C@H](CC(N)=O)NC(=O)[C@H](CC(C)C)NC(=O)[C@H](CCCCN)NC(=O)[C@H](CC(C(=O)O)C(=O)O)NC(=O)[C@H](CCCNC(=N)N)NC(=O)[C@H](Cc1ccccc1)NC(=O)[C@H](CCC(=O)O)NC(=O)[C@H](CC(=O)O)NC(=O)[C@H](CC(C)C)NC(=O)[C@@H](NC(=O)[C@@H]1CCCN1)C(C)C)C(=O)N[C@@H](CCC(=O)O)C(=O)N[C@@H](C)C(=O)N[C@@H](CC(C)C)C(=O)N[C@@H](CCCCN)C(=O)N[C@@H](CCC(N)=O)C(=O)N[C@@H](CCCCN)C(=O)N[C@@H](CC(C)C)C(=O)N[C@@H](CCCCN)C(=O)O (H-PVLDEFR[Gla]KLNEALEALKQKLK-OH)	40 µM		> 160 µM	142 µM	
CC(C)C[C@H](NC(=O)[C@H](C)NC(=O)[C@H](CCC(=O)O)NC(=O)[C@H](CC(C)C)NC(=O)C(C)(C)NC(=O)[C@H](CCC(=O)O)NC(=O)[C@H](CC(N)=O)NC(=O)[C@H](CC(C)C)NC(=O)[C@H](CCCCN)NC(=O)[C@H](CC(C(=O)O)C(=O)O)NC(=O)[C@H](CCCNC(=N)N)NC(=O)[C@H](Cc1ccccc1)NC(=O)[C@H](CCC(=O)O)NC(=O)[C@H](CC(=O)O)NC(=O)[C@H](CC(C)C)NC(=O)[C@@H](NC(=O)[C@@H]1CCCN1)C(C)C)C(=O)N[C@@H](CCCCN)C(=O)N[C@@H](CCC(N)=O)C(=O)N[C@@H](CCCCN)C(=O)N[C@@H](CC(C)C)C(=O)N[C@@H](CCCCN)C(=O)O (H-PVLDEFR[Gla]KLNE[Aib]LEALKQKLK-OH)	75 µM		> 160 µM	44 µM	
CC.CC(C)C[C@H](NC(=O)[C@H](C)NC(=O)[C@H](CCC(=O)O)NC(=O)[C@H](CC(C)C)NC(=O)[C@@H]1CCCCC/C=C\CCCC[C@@H](NC(=O)[C@H](CCC(=O)O)NC(=O)[C@H](CC(=O)O)NC(=O)[C@H](CC(C)C)NC(=O)[C@@H](NC(=O)[C@@H]2CCCN2)C(C)C)C(=O)N[C@@H](CCCNC(=N)N)C(=O)N[C@@H](CCC(=O)O)C(=O)N[C@@H](CCCCN)C(=O)N[C@@H](CC(C)C)C(=O)N[C@@H](CC(N)=O)C(=O)N[C@@H](CCC(=O)O)C(=O)N1)C(=O)N[C@@H](CCCCN)C(=O)N[C@@H](CCC(N)=O)C(=O)N[C@@H](CCCCN)C(=O)N[C@@H](CC(C)C)C(=O)N[C@@H](CCCCN)C(=O)O (H-PVLDE[X1]REKLNE[X2]LEALKQKLK-OH; staple (Z) 6-13)	> 160 µM		> 160 µM	2 µM	
H-PVLDEFREKLNEELEALKQKLK-OH	40 µM		> 160 µM		Not Active

From ChEMBL document CHEMBL1153146, “Novel potent apoA-I peptide mimetics that stimulate cholesterol efflux and pre-beta particle formation in vitro” (Bioorg Med Chem Lett, 2010)
